Test results taken from ChEMBL document CHEMBL1154229 (Bioorg Med Chem Lett, 2009).
Active and inactive are the calls of the source. The rule behind the calls is not given here.

Legend:
[1] = Inhibition of potassium channel IKr
Cytochrome P450 2C9 = Cytochrome P450 2C9 (Homo sapiens, UniProt P11712); assay: Inhibition of CYP2C9; format: ADME
[2] = target: T1, Bifunctional epoxide hydrolase 2 (Homo sapiens, UniProt P34913); assay: Inhibition of human soluble epoxide hydrolase in HEK293 cells assessed as DHET production; format: cell-based
T1 sequence (P34913 whole entry): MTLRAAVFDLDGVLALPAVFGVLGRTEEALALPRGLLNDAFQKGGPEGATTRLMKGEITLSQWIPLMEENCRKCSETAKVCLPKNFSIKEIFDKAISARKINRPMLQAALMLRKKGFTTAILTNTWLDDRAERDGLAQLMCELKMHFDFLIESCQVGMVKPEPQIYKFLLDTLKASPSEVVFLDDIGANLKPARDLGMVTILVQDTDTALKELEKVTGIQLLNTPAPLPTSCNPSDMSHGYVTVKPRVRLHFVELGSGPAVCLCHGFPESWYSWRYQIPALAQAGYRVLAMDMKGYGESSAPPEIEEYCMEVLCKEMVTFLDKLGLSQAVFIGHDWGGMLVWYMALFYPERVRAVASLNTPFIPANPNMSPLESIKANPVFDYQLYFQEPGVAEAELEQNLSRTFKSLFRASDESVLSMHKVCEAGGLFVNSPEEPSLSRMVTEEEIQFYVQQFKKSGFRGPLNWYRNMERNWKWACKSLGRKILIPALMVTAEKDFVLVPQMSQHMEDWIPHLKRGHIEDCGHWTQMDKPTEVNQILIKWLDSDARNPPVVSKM
Outline: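 Whole-cell 14,15-DHET production assay in HEK293 cells, run with or without 10% human serum. Values come from one or two experiments, each in triplicate, with repeats within 20%.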

Cytochrome P450 3A4 = Cytochrome P450 3A4 (Homo sapiens, UniProt P08684); assay: Inhibition of CYP3A4; format: ADME
[3] = target: T1, Bifunctional epoxide hydrolase 2; assay: Inhibition of human soluble epoxide hydrolase
Epoxide hydrolase 1 = target: T2, Epoxide hydrolase 1 (Homo sapiens, UniProt P07099); assay: Inhibition of human microsomal epoxide hydrolase
T2 sequence (P07099 whole entry): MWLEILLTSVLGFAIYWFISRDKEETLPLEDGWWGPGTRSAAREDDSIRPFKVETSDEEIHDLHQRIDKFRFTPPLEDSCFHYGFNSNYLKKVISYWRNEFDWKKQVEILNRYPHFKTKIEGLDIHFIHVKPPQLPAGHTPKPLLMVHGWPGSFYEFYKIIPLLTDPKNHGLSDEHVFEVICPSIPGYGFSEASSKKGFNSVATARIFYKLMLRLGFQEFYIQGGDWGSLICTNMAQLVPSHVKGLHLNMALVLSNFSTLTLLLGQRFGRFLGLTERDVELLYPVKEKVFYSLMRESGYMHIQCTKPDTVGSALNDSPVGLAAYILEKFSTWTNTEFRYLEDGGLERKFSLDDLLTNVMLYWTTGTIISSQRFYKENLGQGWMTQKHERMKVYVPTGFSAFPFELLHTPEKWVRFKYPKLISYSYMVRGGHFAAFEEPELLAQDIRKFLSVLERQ
Outline: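 Human mEH used as the counterscreen enzyme. Values come from one or two experiments, each in triplicate, with repeats within 20%.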

[4] = target: T3, Bifunctional epoxide hydrolase 2 (Rattus norvegicus, UniProt P80299); assay: Inhibition of rat soluble epoxide hydrolase
T3 sequence (P80299 whole entry): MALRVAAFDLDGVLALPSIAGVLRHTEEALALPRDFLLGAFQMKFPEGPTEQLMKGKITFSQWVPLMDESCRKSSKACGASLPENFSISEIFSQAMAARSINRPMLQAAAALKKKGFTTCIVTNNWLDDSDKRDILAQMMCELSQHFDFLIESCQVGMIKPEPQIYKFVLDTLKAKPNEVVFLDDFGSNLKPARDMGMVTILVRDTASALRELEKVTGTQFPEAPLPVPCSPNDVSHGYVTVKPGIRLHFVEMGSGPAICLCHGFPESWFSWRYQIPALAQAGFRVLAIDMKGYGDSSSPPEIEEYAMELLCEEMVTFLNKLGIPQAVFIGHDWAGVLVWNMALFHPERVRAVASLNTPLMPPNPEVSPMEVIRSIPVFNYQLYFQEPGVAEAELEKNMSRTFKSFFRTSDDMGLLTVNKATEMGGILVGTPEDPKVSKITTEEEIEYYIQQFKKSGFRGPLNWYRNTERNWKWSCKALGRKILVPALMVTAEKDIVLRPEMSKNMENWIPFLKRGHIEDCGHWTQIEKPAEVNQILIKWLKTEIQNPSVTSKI

CYP2D6 = CYP2D6 (Homo sapiens, UniProt P10635); assay: (§1) Inhibition of CYP2D6; format: ADME
L-type calcium channel = assay: Inhibition of calcium channel diltiazem binding site
[5] = Half life in rat at 1 mg/kg, iv and 2 mg/kg, po; format: ADME, organism-based; conditions: in vivo
Outline: (§2)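 Rats dosed IV at 1 mg/kg (n = 2) and PO at 2 mg/kg (n = 3). Blood drug levels measured by LC/MS/MS after protein precipitation with acetonitrile.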

[6] = Clearance in rat at 1 mg/kg, iv and 2 mg/kg, po; format: ADME, organism-based; conditions: in vivo; outline: as §2
[7] = Volume of distribution at steady state in rat at 1 mg/kg, iv and 2 mg/kg, po; format: ADME, organism-based; conditions: in vivo, read-out: Vdss; outline: as §2
[8] = target: Sodium channel protein type 5 subunit alpha (Homo sapiens, UniProt Q14524); assay: Inhibition of Nav1.5 channel
[9] = Bioavailability in rat at 1 mg/kg, iv and 2 mg/kg, po; format: ADME, organism-based; conditions: in vivo; outline: as §2
Cytochrome P450 2D6 = Cytochrome P450 2D6 (Homo sapiens, UniProt P10635); assay: as §1; format: ADME
Rattus norvegicus [10] = assay: Antihypertensive activity in spontaneously hypertensive rat assessed as change in diastolic blood pressure at 50 mg/kg, po up to 8 hrs by telemetry method; format: functional, organism-based; design: dose 50 mg/kg; conditions: Artery
Outline: (§3)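 Spontaneously hypertensive rats dosed orally at 50 mpk. Systolic and diastolic blood pressure, heart rate and pulse pressure recorded by telemetry over 8 h post dose.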

Rattus norvegicus [11] = assay: Antihypertensive activity in spontaneously hypertensive rat assessed as change in systolic blood pressure at 50 mg/kg, po up to 8 hrs by telemetry method; format: functional, organism-based; design: dose 50 mg/kg; conditions: Artery; outline: as §3
Cytochrome P450 2C8 = target: T4, Cytochrome P450 2C8 (Homo sapiens, UniProt P10632); assay: Inhibition of CYP2C8; format: ADME
T4 sequence (P10632 whole entry): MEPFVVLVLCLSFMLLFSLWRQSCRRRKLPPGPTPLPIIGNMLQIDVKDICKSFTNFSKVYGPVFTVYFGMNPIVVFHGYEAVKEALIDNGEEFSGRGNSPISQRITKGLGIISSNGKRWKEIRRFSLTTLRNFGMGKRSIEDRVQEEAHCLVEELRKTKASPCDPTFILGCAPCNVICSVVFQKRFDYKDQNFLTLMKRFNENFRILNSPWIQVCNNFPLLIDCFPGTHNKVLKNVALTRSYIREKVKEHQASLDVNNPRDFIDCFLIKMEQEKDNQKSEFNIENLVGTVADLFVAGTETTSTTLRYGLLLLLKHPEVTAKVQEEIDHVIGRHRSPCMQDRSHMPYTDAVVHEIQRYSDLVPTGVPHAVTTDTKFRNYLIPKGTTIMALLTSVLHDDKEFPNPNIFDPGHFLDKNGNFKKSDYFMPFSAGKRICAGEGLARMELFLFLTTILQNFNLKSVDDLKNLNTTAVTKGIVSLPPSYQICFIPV

Cytochrome P450 2D6, sequence (P10635 whole entry): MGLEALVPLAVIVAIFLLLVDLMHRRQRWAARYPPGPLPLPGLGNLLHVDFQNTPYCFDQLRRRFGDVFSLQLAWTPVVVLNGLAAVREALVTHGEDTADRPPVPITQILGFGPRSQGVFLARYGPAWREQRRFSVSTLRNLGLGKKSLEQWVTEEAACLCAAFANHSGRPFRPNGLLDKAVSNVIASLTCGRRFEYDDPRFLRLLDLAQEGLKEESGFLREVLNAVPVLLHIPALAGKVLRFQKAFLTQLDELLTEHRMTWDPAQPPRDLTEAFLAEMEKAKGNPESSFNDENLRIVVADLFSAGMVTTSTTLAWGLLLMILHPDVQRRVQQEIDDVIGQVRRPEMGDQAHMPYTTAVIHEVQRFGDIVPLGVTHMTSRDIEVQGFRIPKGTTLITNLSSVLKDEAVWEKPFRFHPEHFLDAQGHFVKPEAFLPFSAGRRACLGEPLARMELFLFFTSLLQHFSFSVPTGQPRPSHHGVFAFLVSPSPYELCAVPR
CYP2D6, sequence (P10635 whole entry): as above
Cytochrome P450 3A4, sequence (P08684 whole entry): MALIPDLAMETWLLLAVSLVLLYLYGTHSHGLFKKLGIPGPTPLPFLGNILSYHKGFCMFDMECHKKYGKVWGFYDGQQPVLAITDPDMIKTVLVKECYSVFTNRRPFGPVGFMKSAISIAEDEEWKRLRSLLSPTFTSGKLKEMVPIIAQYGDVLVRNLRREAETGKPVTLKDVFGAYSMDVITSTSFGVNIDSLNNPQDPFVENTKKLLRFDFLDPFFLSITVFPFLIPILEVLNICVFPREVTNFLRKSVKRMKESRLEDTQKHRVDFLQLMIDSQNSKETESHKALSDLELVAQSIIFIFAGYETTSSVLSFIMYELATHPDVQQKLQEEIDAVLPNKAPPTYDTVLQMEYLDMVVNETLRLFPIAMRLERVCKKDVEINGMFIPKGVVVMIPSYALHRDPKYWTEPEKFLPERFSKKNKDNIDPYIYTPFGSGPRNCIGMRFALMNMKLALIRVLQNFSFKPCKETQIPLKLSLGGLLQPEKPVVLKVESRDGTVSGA
Sodium channel protein type 5 subunit alpha, sequence (Q14524 whole entry): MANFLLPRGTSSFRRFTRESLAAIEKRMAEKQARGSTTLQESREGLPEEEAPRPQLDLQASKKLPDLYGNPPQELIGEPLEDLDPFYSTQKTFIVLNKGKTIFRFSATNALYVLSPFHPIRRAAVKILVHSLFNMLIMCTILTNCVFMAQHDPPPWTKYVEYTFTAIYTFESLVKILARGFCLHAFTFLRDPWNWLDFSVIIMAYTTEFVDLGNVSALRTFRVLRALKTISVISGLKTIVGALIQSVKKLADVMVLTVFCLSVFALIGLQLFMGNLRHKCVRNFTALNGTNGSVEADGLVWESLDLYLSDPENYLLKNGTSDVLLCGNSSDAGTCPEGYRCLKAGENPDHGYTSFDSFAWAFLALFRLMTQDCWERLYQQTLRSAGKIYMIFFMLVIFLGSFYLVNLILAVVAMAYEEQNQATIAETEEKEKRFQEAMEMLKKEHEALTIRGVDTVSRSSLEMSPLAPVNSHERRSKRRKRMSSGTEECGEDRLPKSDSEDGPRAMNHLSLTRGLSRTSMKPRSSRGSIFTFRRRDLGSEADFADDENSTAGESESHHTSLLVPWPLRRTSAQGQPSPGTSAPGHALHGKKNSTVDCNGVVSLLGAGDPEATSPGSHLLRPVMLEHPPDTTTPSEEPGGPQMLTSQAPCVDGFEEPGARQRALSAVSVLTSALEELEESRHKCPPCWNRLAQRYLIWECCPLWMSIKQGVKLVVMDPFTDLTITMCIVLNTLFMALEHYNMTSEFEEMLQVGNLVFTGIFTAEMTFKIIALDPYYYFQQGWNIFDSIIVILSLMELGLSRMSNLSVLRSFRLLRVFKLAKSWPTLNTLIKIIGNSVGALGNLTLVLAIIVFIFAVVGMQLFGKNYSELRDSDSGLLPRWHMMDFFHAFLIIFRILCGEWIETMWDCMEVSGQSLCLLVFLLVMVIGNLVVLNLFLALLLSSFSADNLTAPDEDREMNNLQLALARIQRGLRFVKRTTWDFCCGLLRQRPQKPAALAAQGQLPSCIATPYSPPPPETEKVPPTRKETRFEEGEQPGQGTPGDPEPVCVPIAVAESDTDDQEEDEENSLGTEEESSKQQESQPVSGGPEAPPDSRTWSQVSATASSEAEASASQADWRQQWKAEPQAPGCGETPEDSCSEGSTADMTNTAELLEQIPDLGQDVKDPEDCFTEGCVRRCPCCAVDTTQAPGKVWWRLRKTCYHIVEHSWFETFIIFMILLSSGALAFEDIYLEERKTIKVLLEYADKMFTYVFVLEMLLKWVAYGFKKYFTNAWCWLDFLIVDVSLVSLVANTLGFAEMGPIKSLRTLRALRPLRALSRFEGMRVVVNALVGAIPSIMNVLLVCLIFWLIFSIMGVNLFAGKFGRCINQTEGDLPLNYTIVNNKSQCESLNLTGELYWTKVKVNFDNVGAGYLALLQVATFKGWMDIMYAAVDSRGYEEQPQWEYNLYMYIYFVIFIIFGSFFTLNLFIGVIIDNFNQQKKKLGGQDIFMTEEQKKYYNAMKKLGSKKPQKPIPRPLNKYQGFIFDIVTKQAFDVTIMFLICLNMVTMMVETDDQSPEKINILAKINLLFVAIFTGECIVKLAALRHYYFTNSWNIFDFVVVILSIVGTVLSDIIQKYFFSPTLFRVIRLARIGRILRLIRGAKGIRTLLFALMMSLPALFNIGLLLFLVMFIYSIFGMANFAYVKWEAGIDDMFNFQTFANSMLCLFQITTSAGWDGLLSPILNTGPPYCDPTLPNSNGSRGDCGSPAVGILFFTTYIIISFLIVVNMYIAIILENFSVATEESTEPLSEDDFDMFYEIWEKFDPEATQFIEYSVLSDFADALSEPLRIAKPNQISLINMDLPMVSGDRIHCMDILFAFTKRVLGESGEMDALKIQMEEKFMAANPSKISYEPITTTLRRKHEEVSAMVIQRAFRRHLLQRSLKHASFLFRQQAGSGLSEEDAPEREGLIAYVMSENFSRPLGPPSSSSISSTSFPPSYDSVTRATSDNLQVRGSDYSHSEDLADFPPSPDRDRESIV
Cytochrome P450 2C9, sequence (P11712 whole entry): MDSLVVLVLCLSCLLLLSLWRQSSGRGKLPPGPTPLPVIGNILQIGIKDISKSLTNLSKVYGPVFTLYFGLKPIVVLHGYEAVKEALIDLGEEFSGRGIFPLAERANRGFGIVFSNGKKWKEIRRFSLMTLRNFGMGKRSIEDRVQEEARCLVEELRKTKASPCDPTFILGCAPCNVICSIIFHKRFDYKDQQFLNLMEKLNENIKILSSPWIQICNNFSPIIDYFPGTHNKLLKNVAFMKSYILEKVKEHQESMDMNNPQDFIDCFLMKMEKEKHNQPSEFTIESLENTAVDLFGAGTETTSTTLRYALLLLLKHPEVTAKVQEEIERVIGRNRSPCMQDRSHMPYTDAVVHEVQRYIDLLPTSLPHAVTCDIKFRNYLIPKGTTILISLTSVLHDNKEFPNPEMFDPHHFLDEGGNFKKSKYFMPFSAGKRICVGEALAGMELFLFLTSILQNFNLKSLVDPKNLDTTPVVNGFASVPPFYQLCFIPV

Structure (SMILES)	IC50 (Cytochrome P450 2C9) [µM]	IC50 [2] [µM]	IC50 (Cytochrome P450 3A4) [µM]	IC50 [3] [µM]	IC50 (Epoxide hydrolase 1) [µM]	IC50 [4] [µM]	IC50 (CYP2D6) [µM]	IC50 (L-type calcium channel) [µM]	half-life [5] [h]	clearance [6] [mL/min/kg]	Vd [7] [L/kg]	bioavailability [9] [%]	IC50 (Cytochrome P450 2D6) [µM]	IC50 (Cytochrome P450 2C8) [µM]	IC50 [1] [µM]	IC50 [8] [µM]	Activity (Rattus norvegicus [10])	Activity (Rattus norvegicus [11])
CC1(c2ccccc2)CCCN(C(=O)NCCc2ccc(Cl)cc2)C1 (stereo not given)	> 10	–	< 10	0.001	54	0.005	< 10	2	–	–	–	–	–	–	9	–	–	–
CC1(c2ccccc2)CCCN(C(=O)NCc2ccc(Cl)cc2Cl)C1 (stereo not given)	> 10	–	< 10	< 0.001	–	0.003	< 10	2	–	–	–	–	–	–	20	< 10	–	–
O=C(O)CCC1(c2ccccc2)CCCN(C(=O)Nc2ccc(Cl)cc2)C1 (stereo in doubt) [listing 1 of 2 here]	–	–	–	–	–	–	–	–	–	–	–	–	–	–	–	–	inactive	inactive
O=C(Nc1ccc(Cl)cc1)N1CCCC(CCCO)(c2ccccc2)C1 (stereo not given)	< 10	< 0.001	< 10	0.0013	> 100	0.01	–	5	–	–	–	–	> 10	–	6	> 10	–	–
NC(=O)CCC1(c2ccccc2)CCCN(C(=O)Nc2ccc(Cl)cc2)C1 (stereo not given)	> 10	< 0.001	> 10	–	> 100	0.026	–	–	4.4	116	0.88	13	> 10	–	7	–	–	–
CN(C)CCC1(c2ccccc2)CCCN(C(=O)Nc2ccc(Cl)cc2)C1 (stereo not given)	> 10	0.0013	< 10	0.012	> 100	0.119	< 10	0.1	0.66	59	1.4	52	–	–	0.3	> 10	–	–
O=C(Nc1ccc(Cl)cc1)N1CCCC(CCc2nn[nH]n2)(c2ccccc2)C1 (stereo not given)	> 10	< 0.001	< 10	0.005	> 100	0.059	–	–	0.39	124	1.4	0.17	10	–	3	> 10	–	–

Continued, in another order:

IC50 (Cytochrome P450 2C9) [µM]	IC50 [2] [µM]	IC50 (Cytochrome P450 3A4) [µM]	IC50 [3] [µM]	IC50 (Epoxide hydrolase 1) [µM]	IC50 [4] [µM]	IC50 (CYP2D6) [µM]	IC50 (L-type calcium channel) [µM]	half-life [5] [h]	clearance [6] [mL/min/kg]	Vd [7] [L/kg]	bioavailability [9] [%]	IC50 (Cytochrome P450 2D6) [µM]	IC50 (Cytochrome P450 2C8) [µM]	Structure (SMILES)	IC50 [1] [µM]	IC50 [8] [µM]	Activity (Rattus norvegicus [10])	Activity (Rattus norvegicus [11])
< 10	0.013	> 10	0.029	> 100	0.026	< 10	–	–	–	–	–	–	–	CC1(c2ccccc2)CCCN(C(=O)NCCc2ccc3nc[nH]c3c2)C1 (stereo not given)	13	–	–	–
> 10	0.004	> 10	–	> 100	0.076	–	> 30	3.2	4	0.8	84	> 10	–	O=C(O)CCC1(c2ccccc2)CCCN(C(=O)Nc2ccc(Cl)cc2)C1 (stereo in doubt; 2b)	> 30	> 10	–	–
> 10	< 0.001	< 10	0.001	> 100	0.005	–	1.7	3.9	43	12	13	> 10	–	CC1(c2ccccc2)CCCN(C(=O)Nc2ccc(Cl)cc2)C1 (stereo not given)	12	> 10	–	–
> 100	0.002	> 100	0.005	> 100	0.069	–	–	–	–	–	–	> 100	65	O=C(O)CCC1(c2ccccc2)CCCN(C(=O)Nc2ccc(Cl)cc2)C1 (stereo in doubt) [listing 2 of 2 here]	–	> 10	–	–
> 10	< 0.001	> 10	0.005	> 100	0.12	–	> 30	–	–	–	–	> 10	–	O=C(O)CCC1(c2ccc(C(F)(F)F)cc2)CCCN(C(=O)Nc2ccc(Cl)cc2)C1 (stereo not given)	> 30	> 10	–	–
